{"source": "paper PMC5421626", "about": "(Japanese Journal of Clinical Oncology, 2017)", "key": {"Safety assessment": {"experiment": "Safety assessment", "format": "in vivo, human (Japanese patients with prostate cancer)", "settings": "for incidence of serious AEs / incidence of ADRs / overall incidence of AEs: SAF", "procedure,_shortened": "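The safety set covered all dosed patients, given a subcutaneous 240 mg initial dose, then 360 or 480 mg maintenance every 84 days for 12 months. Recorded were AEs, serious AEs and ADRs (including injection-site reactions), with AEs graded by NCI-CTCAE v4.0, plus biochemistry, hematology, urinalysis, vital signs and 12-lead ECG. Frequencies were tabulated by MedDRA System Organ Class and Preferred Term.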"}, "serum PSA": {"system": "serum PSA", "settings": "Study CL-0003, 1-month regimen, cited from earlier work"}, "serum testosterone [1]": {"system": "serum testosterone", "settings": "Study CS18, 3-month regimen, cited from earlier work"}, "[2]": {"experiment": "Plasma pharmacokinetics of degarelix", "format": "in vivo, human (Japanese patients with prostate cancer)", "settings": "for GMR (95% CI) of Ctrough values between Days 28 and 364: human plasma, LC-MS/MS, geometric mean ratio, PKAS; for Cmax / Tmax: male, human, plasma, sc", "procedure,_shortened": "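Patients got a subcutaneous 240 mg (40 mg/ml) initial dose, then 360 or 480 mg (60 mg/ml) every 84 days from Day 28, for four doses. Plasma was sampled every 28 days and assayed by validated LC-MS/MS (LOQ 0.5 ng/ml). Ctrough was taken on Days 28, 112, 196, 280 and 364, and GMRs with 95% CIs were compared. In a subset, samples 3 and 7 days after Day 28 gave Cmax and Tmax. Analysis set: PKAS.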"}, "serum testosterone [3]": {"system": "serum testosterone", "experiment": "Serum testosterone suppression", "format": "in vivo, human (Japanese patients with prostate cancer)", "settings": "completers–FAS"}, "[4]": {"system": "serum prostate-specific antigen (PSA)", "experiment": "Serum PSA response and PSA failure, Phase II 3-month degarelix study", "format": "in vivo, human (Japanese patients with prostate cancer)", "settings": "FAS; for median percent change in serum PSA level from baseline to Day 364: range −99.9%", "procedure,_shortened": "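Randomised 1:1 by minimisation, patients got a subcutaneous 240 mg initial dose, then from Day 28 360 or 480 mg (60 mg/ml) every 84 days for four doses. In the full analysis set, percent change in serum PSA from baseline was calculated at Days 28 and 364. PSA failure (relapse) over Days 0–364 was given as a proportion with two-sided 95% CI, and cumulative incidence by Kaplan–Meier.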"}, "serum testosterone [5]": {"system": "serum testosterone", "settings": "Study CL-0003, 1-month regimen, cited from earlier work"}}, "note": "Like-named read-outs stand apart in the source and are kept apart here. Where a SMILES comes first, the peptide text is derived from it. [ ]: non-standard residue; d: D form. The star is where a group is joined. dPhe(4-NHCONH2) = NC(=O)Nc1ccc(C[C@@H](N)C(=O)O)cc1; Dihydroorotyl(S) = O=C1C[C@@H](C(=O)*)NC(=O)N1; dPhe(4-Cl) = N[C@H](Cc1ccc(Cl)cc1)C(=O)O; Phe(4-NH2) = Nc1ccc(C[C@H](N)C(=O)O)cc1; d2Nal = N[C@H](Cc1ccc2ccccc2c1)C(=O)O; Lys(iPr) = CC(C)NCCCC[C@H](N)C(=O)O; d3Pal = N[C@H](Cc1cccnc1)C(=O)O", "data": [{"smiles": "CC(=O)N[C@H](Cc1ccc2ccccc2c1)C(=O)N[C@H](Cc1ccc(Cl)cc1)C(=O)N[C@H](Cc1cccnc1)C(=O)N[C@@H](CO)C(=O)N[C@@H](Cc1ccc(NC(=O)[C@@H]2CC(=O)NC(=O)N2)cc1)C(=O)N[C@H](Cc1ccc(NC(N)=O)cc1)C(=O)N[C@@H](CC(C)C)C(=O)N[C@@H](CCCCNC(C)C)C(=O)N1CCC[C@H]1C(=O)N[C@H](C)C(N)=O", "note": "[degarelix] (Ac-[d2Nal][dPhe(4-Cl)][d3Pal]S[Phe(4-NH2)](Dihydroorotyl(S))[dPhe(4-NHCONH2)]L[Lys(iPr)]P[dA]-NH2)", "values": [{"measurement": "patients with AEs related to injection site reactions", "setting": "Safety assessment; 360 mg group", "result": 50.0, "unit": "%"}, {"measurement": "incidence of serious AEs", "setting": "Safety assessment; 360 mg group, 13/76", "result": 17.1, "unit": "%"}, {"measurement": "incidence of ADRs", "setting": "Safety assessment; 360 mg group, 68/76", "result": 89.5, "unit": "%"}, {"measurement": "overall incidence of AEs", "setting": "Safety assessment; 360 mg group, 72/76", "result": 94.7, "unit": "%"}, {"measurement": "deaths (patients)", "setting": "Safety assessment; 360 mg group, suicide after initial dose, before maintenance dose", "result": "One"}, {"measurement": "patients with AEs related to injection site reactions", "setting": "Safety assessment; 480 mg group", "result": 60.5, "unit": "%"}, {"measurement": "patients with marked increase (≥480 ms) in QTcF on Day 364", "setting": "Safety assessment; 480 mg group, 12-lead electrocardiogram", "result": "one"}, {"measurement": "incidence of serious AEs", "setting": "Safety assessment; 480 mg group, 7/76", "result": 9.2, "unit": "%"}, {"measurement": "incidence of ADRs", "setting": "Safety assessment; 480 mg group, 71/76", "result": 93.4, "unit": "%"}, {"measurement": "overall incidence of AEs", "setting": "Safety assessment; 480 mg group, 73/76", "result": 96.1, "unit": "%"}, {"measurement": "patients who discontinued the treatment because of injection site reactions", "setting": "Safety assessment; both groups", "result": "no patient"}, {"measurement": "severity of injection site reactions", "setting": "Safety assessment; both groups, NCI-CTCAE v4.0", "result": "mild or moderate (Grade 1 or 2)"}, {"measurement": "percent change in PSA at Day 28", "setting": "serum PSA; 80 mg maintenance-dose group", "result": "–80.14%"}, {"measurement": "percent change in PSA at Day 28", "setting": "serum PSA; 160 mg maintenance-dose group", "result": "–79.52%"}, {"measurement": "cumulative probability of serum testosterone ≤0.5 ng/ml", "setting": "serum testosterone [1]; 360 mg group", "result": 89.0, "unit": "%"}, {"measurement": "cumulative probability of serum testosterone ≤0.5 ng/ml", "setting": "serum testosterone [1]; 480 mg group", "result": 93.3, "unit": "%"}, {"measurement": "GMR (95% CI) of Ctrough values between Days 28 and 364", "setting": "[2]; 360 mg group", "result": "1.258 (1.114–1.421)"}, {"measurement": "GMR (95% CI) of Ctrough values between Days 28 and 364", "setting": "[2]; 480 mg group", "result": "1.752 (1.589–1.932)"}, {"measurement": "steady state of plasma concentration", "setting": "[2]; both dose groups (360 and 480 mg every 84 days)", "result": "did not achieve steady state by Day 364"}, {"measurement": "Cmax", "setting": "[2]; 360 mg", "result": "74.7 ± 30", "unit": "ng/mL"}, {"measurement": "Tmax", "setting": "[2]; 360 mg", "result": 71.3, "unit": "h"}, {"measurement": "Cmax", "setting": "[2]; 480 mg", "result": "98.5 ± 31.7", "unit": "ng/mL"}, {"measurement": "Tmax", "setting": "[2]; 480 mg", "result": 70.8, "unit": "h"}, {"measurement": "proportion of patients with a serum testosterone level ≤0.5 ng/ml from Days 28 to 364", "setting": "serum testosterone [3]; 360 mg group, 95% CI 76.85–94.45%", "result": 87.50, "unit": "%"}, {"measurement": "proportion of patients with a serum testosterone level ≤0.5 ng/ml from Days 28 to 364", "setting": "serum testosterone [3]; 480 mg group, 95% CI 89.92–99.65%", "result": 97.10, "unit": "%"}, {"measurement": "median percent change in serum PSA level from baseline to Day 28", "setting": "[4]; 360 mg group (after 240 mg initial dose)", "result": "−70.4", "unit": "%"}, {"measurement": "proportion of patients with PSA failure (serum PSA relapse) from baseline to Day 364", "setting": "[4]; 360 mg group", "result": 2.7, "unit": "%"}, {"measurement": "median percent change in serum PSA level from baseline to Day 364", "setting": "[4]; 360 mg group, −51.3%", "result": "−95.05", "unit": "%"}, {"measurement": "median percent change in serum PSA level from baseline to Day 28", "setting": "[4]; 480 mg group (after 240 mg initial dose)", "result": "−79.9", "unit": "%"}, {"measurement": "proportion of patients with PSA failure (serum PSA relapse) from baseline to Day 364", "setting": "[4]; 480 mg group", "result": 1.3, "unit": "%"}, {"measurement": "median percent change in serum PSA level from baseline to Day 364", "setting": "[4]; 480 mg group, −44.0%", "result": "−96.43", "unit": "%"}, {"measurement": "cumulative probability of serum testosterone ≤0.5 ng/ml", "setting": "serum testosterone [5]; 80 mg maintenance-dose group", "result": 94.5, "unit": "%"}, {"measurement": "cumulative probability of serum testosterone ≤0.5 ng/ml", "setting": "serum testosterone [5]; 160 mg maintenance-dose group", "result": 95.2, "unit": "%"}]}]}
